Values joined by “and” are separate entries in the source; they are usually repeats but may differ in a detail not shown here. Identical values can stand only once. “Also recorded” adds a separate entry of the source. One block for each compound: values may come before it.
Legend:
Assay type in all cases: biochemical
[1] = target: T1, recombinant human DCXR (Homo sapiens, UniProt Q7Z4W1); experiment: L-xylulose reduction by recombinant DCXR, substrate kinetics; conditions: for Km / kcat: pH 7.0
Outline: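 Enzyme: recombinant His-tagged human DCXR from E. coli BL21(DE3), Ni-NTA purified. Reduction was assayed in 100 mM phosphate buffer pH 7.0 and started by adding enzyme. Initial rates of NADPH oxidation were read at 340 nm in a microplate reader. Rates were converted using NAD(P)H calibration curves made in the reaction mix.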

[2] = target: T1, recombinant human DCXR; experiment: Inhibition of quinone redox cycling by DCXR; conditions: for Type of inhibition: inhibition of redox cycling with 9,10-phenanthrenequinone
Outline: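 Assay for redox cycling by His-tagged human DCXR (E. coli-expressed, Ni-NTA purified). Superoxide was measured as acetylated cytochrome c reduction at 550 nm. 100 μL mixes: 50 mM potassium phosphate pH 7.8, 50 μM acetylated cytochrome c, 0.2 mM NADPH, 20 μM 9,10-phenanthrenequinone, 1.2 or 1.6 μg DCXR, varied inhibitor. Competitive Ki was taken from Lineweaver–Burk plots.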

[3] = target: T1, recombinant human DCXR; experiment: Inhibition of diacetyl reduction by DCXR
Outline: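 Human DCXR, His-tagged, expressed in E. coli BL21(DE3) with 0.5 mM IPTG (4 h, 37 °C), Ni-NTA purified. 100 μL mixes: 600 μM NADH, 2 mM diacetyl, 1–2 μg DCXR, plus quinone inhibitor. Acetoin formed was quantified by HPLC against a standard calibration curve. Inhibition type and Ki were derived from kinetic analysis.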

[4] = target: T1, recombinant human DCXR; experiment: Chemical redox cycling by DCXR; conditions: for EC50: EC50, half maximal concentration of quinones activating H2O2 production by redox cycling with DCXR, 5 μg/ml recombinant DCXR and 200 μM NADH; for Km / kcat: redox cycling
[5] = target: T1, recombinant human DCXR; experiment: Oxygen consumption during DCXR redox cycling; conditions: 600 μM NADH, 20 μM 9,10-phenanthrenequinone
Outline: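 Clark-type oxygen electrode measurements used 16 μg recombinant human DCXR per 0.8 mL reaction. NADH and 9,10-phenanthrenequinone were run first to set a stable baseline, then DCXR was added to start the reaction. Diacetyl was added either after DCXR or at time zero (pretreatment). Short-chain fatty acids were added at set time points during cycling.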

[6] = target: T1, recombinant human DCXR; experiment: Xylitol dehydrogenation
Outline: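 Recombinant His-tagged human DCXR (E. coli-expressed, Ni-NTA purified) oxidized xylitol in 0.1 mL reactions: 100 mM glycine buffer pH 9.5, 3 mM MgCl2, NADP+ and xylitol. Reactions were started by adding enzyme. NADPH formation was followed as the absorbance change at 340 nm in a microplate reader.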

[7] = target: T1, recombinant human DCXR; experiment: Diacetyl reduction by recombinant DCXR
[8] = xylulose varied, 0.6 mM NADPH fixed
[9] = Ki, inhibition of diacetyl reduction
[10] = inhibition of diacetyl reduction
[11] = quinone varied, 200 μM NADPH fixed
[12] = NADPH varied, 6 mM xylulose fixed
[13] = NADPH varied, 20 μM 9,10-PQ fixed
[14] = NADPH varied, 2 mM diacetyl fixed, pH 7.0

T1 sequence (Q7Z4W1 whole entry): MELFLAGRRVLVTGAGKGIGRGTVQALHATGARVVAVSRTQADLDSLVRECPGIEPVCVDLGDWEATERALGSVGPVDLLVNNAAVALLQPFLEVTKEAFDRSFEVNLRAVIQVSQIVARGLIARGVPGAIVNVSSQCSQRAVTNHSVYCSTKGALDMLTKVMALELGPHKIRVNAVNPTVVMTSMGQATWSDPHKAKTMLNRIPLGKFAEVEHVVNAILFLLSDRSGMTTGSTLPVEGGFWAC

Vmax ([1]; reduction of L-xylulose using NADPH as the cofactor): 33.8 µM/min
Km [1, 8]: 503 µM
kcat [1, 8]: 1.09 S^−1
Type of inhibition ([2]; listed as Xylulose): competitive
SMILES: O=C(CO)[C@H](O)[C@@H](O)CO [L-xylulose]
Type of inhibition [2]: competitive inhibitors; also recorded: competitive type inhibition

SMILES: O=C1C=Cc2ccccc2C1=O [1,2-naphthoquinone]
IC50 [3]: 2.9 µM
Ki [3, 9]: 1.4 µM and 1.35 µM
Type of inhibition [3, 10]: competitive
EC50 [4]: 1.5 µM

SMILES: O=C1C=CC(=O)c2ccccc21 [1,4-naphthoquinone]
IC50 [3]: 11.8 µM
Ki [3]: 5.4 µM
Type of inhibition [3, 10]: competitive
EC50 [4]: 5.4 µM
Km [4, 11]: 10.8 µM
kcat [4, 11]: 0.0283 s⁻¹

IC50 [3]: 4400 µM
IC50 [2]: 28400 µM
SMILES: CCCCC(=O)O [pentanoic acid]

IC50 [3]: 52.8 µM
Ki [3]: 24.3 µM
Type of inhibition [3, 10]: competitive type of inhibition
inhibition at 300 µM ([3]; read-out: Inhibition of DCXR mediated reduction of diacetyl): > 90%
SMILES: CC1=CC(=O)c2ccccc2C1=O [menadione, 2-methyl-1,4-naphthoquinone]

Effect on oxygen consumption during redox cycling ([5]; butyric acid 10 mM): Inhibition of oxygen consumption
IC50 [3]: 950 µM
IC50 [2]: 6800 µM
SMILES: CCCC(=O)O [butyric acid]

kcat ([6]; NADP(+) varied, 200 mM xylitol fixed): 1.7 S^−1
Km ([6]; NADP(+) varied, 200 mM xylitol fixed, 100 mM glycine buffer with 3 mM MgCl2): 110 µM
Vmax ([6]; oxidation of xylitol using NADP+ as the cofactor): 70.9 µM/min
SMILES: NC(=O)c1ccc[n+]([C@@H]2O[C@H](COP(=O)([O-])OP(=O)(O)OC[C@H]3O[C@@H](n4cnc5c(N)ncnc54)[C@H](OP(=O)(O)O)[C@@H]3O)[C@@H](O)[C@H]2O)c1 [NADP(+)]

Effect on oxygen consumption during redox cycling ([5]; diacetyl 5 mM): Inhibition of oxygen consumption
Ki [2]: 190 µM
Type of inhibition ([2]; listed as Diacetyl): competitive
inhibition at 5000 µM ([2]; read-out: Inhibition of menadione-stimulated superoxide anion formation): ~75%
kcat ([7]; diacetyl varied, 200 μM NADPH fixed, pH 7.0): 5.80 S^−1
SMILES: CC(=O)C(C)=O [diacetyl, 2,3-butanedione]
Type of inhibition [2]: competitive inhibitors; also recorded: competitive type inhibition

SMILES: NC(=O)C1=CN([C@@H]2O[C@H](COP(=O)(O)OP(=O)(O)OC[C@H]3O[C@@H](n4cnc5c(N)ncnc54)[C@H](OP(=O)(O)O)[C@@H]3O)[C@@H](O)[C@H]2O)C=CC1 [NADPH]
Km [1, 12]: 24 µM
kcat [1, 12]: 1.55 S^−1
Km [4, 13]: 31 µM
kcat [4, 13]: 0.115 s⁻¹
Vmax ([7]; NADPH at fixed concentration of diacetyl): 30.9 µM/min
Km [7, 14]: 90 µM
kcat [7, 14]: 1.6 S^−1 and 1.60 S^−1

SMILES: O=C1C(=O)c2ccccc2-c2ccccc21 [9,10-phenanthrenequinone]
IC50 [3]: 9.3 µM
Ki [3, 9]: 4.3 µM and 4.27 µM
Type of inhibition [3, 10]: competitive
EC50 [4]: 1.7 µM

IC50 [3]: 19900 µM
IC50 [2]: 25100 µM
SMILES: CCCCCCC(=O)O [heptanoic acid]

SMILES: CCCCCC(=O)O [hexanoic acid]
Effect on oxygen consumption during redox cycling ([5]; hexanoic acid 50 mM): Inhibition of oxygen consumption
IC50 [3]: 6100 µM
IC50 [2]: 36000 µM

Source: paper PMC5708134 (Chemical research in toxicology, 2017)
